Screening results (PubChem BioAssay)
This is a sample that favours compounds with a hit; in the whole collection about 1.8% have one here.
beta cell repl: inducers of beta-cell replication in MIN6 cells. MIN6 cells proliferation, ATPlite luminescence, 48 h; cells starved in 0.2% serum; 100% = growth in 10% serum. proliferation, % at 10 µM. 0.29% of 330,000 active. AID 2380;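 active = compounds whose signal lies at least 3.5 SD above the mean of all wells on their plate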
DAGLB inhibitor: diacylglycerol lipase beta (human) inhibition; inhibition, % at 5.17 µM; HEK293T DAGLB membrane lysate, EnzChek fluorogenic substrate; AID 504411; Q8NCG7; 0.059% of 340,000 active; in the data active = inhibition above about 34%
Target sequence (Q8NCG7 whole entry, looked up): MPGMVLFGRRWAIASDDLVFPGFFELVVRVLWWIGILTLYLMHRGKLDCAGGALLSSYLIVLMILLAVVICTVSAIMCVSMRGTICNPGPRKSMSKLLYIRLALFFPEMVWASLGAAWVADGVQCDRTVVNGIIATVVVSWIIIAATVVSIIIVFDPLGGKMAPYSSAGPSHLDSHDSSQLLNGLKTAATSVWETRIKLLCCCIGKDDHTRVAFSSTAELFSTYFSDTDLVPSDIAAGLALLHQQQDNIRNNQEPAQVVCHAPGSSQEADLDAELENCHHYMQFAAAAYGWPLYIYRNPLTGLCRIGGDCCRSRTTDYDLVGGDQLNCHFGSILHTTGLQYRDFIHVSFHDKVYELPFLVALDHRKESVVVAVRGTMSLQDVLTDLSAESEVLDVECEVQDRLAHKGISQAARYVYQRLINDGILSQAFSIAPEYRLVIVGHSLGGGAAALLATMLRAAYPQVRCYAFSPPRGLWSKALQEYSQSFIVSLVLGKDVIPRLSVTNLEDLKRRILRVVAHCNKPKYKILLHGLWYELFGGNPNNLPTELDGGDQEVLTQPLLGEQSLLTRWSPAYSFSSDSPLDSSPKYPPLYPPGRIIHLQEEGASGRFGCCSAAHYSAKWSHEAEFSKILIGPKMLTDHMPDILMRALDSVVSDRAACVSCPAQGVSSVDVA
MT1-MMP act inh: blocks activation of human MT1-MMP | 0.061% of 360,000 active | HT1080 RFP-PRO-GFP cells, GFP/RFP ratio fluorescence, overnight; percent of plate control window, DMSO zero | P50281 | AID 651647 | GFP/RFP ratio change, % at 20 µM;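 active = GFP/RFP ratio change of at least 30% with cell ATP level not reduced by more than half and red fluorescence within 50% of control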
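Read-out: GFP/RFP fluorescence ratio; Test system: RFP-PRO-GFP reporter HT1080 cells; Compound dosing: single-point 20 µM compound, 1% DMSO; Times: overnight compound exposure at 37 °C.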
MsrA inh: inhibits bovine methionine sulfoxide reductase A; inhibition, % at 15.5 µM; 0.75% of 360,000 active; AID 651718; purified bovine MsrA, absorbance read-out
bovine MsrA act: activators of bovine methionine sulfoxide reductase A. 0.3% of 360,000 active. activation, % at 10.6 µM. purified bovine MsrA, absorbance read-out; in the data active = activation above about 7.5%
SKN-1 inh: inhibitors of C. elegans SKN-1; C. elegans VP596 Pgst-4::GFP/RFP ratio, acrylamide-induced, 24 h; inhibition, % at 21.8 µM; 0.49% of 360,000 active;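 active = interference check ratio from 0.5 to 1.5 plus GFP to RFP signal ratio inhibition reaching or exceeding a fixed threshold, cut at about 30% in these data, passing the limit was not always enough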
MsrA inh confirm: confirmation of bovine MsrA inhibitors; 41% of 2,300 active; shares compounds with MsrA inh; inhibition, % at 15.5 µM; AID 651822; purified bovine MsrA, absorbance read-out;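 also: coupled to thioredoxin reductase with NADPH and selenocystamine and DMSO as substrate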
Each line names hits and unclear results; the compound was inactive in the other large screens (follow-up assays come after a bar, where shown). Rule as the data show it, unless noted: active = inhibition above about 4.5%; inactive = the rest.

Cc1cc(Oc2cccnc2)ccc1NC(=O)Cc1cn(C)c2ccccc12	none (no result: beta cell repl, DAGLB inhibitor, MT1-MMP act inh, bovine MsrA act, SKN-1 inh)
O=C(NCC(=O)N1CCN(c2ccccc2O)CC1)c1cccs1	none
O=S1(=O)N=C(N/N=C/C=C/c2ccccc2)c2ccccc21	MsrA inh 6.8 | MsrA inh confirm 6.2
Cc1ccc(NC(=O)Cn2cccc2C2=NC(c3ccccc3)CO2)cc1C (stereo not drawn)	MsrA inh 43 | MsrA inh confirm inactive
COc1ccc(CN(Cc2ccc(OC)cc2)S(=O)(=O)c2ccc(-n3cnnn3)c(C)c2)cc1	none
C=CCSc1nnc(-c2cccc3ccccc23)o1	none
COc1ccc(/C=N/Nc2nc3ccccc3o2)cc1O	none
O=C(N/N=C/c1ccc([N+](=O)[O-])o1)c1cc2ccccc2o1	none
Cc1cccc(C(=O)NNC(=O)CN2C(=O)c3ccccc3C2=O)c1	none
C[C@@H]1C=CCCO[C@]12C(=O)N(CC1CC1)c1cccc(Br)c12	none (no result: beta cell repl, DAGLB inhibitor, MT1-MMP act inh, bovine MsrA act, SKN-1 inh)
Clc1ccccc1OCc1nc(-c2ccncc2)no1	none
CN(C)c1ccc(/C=N/N=C2/SC(CC(=O)O)C(=O)N2c2ccc(O)cc2)cc1 (stereo not drawn)	MsrA inh 5.4 | MsrA inh confirm 5.0
CC(=O)CC(=O)O[C@@H]1C=C[C@H](NC(=O)OC(C)(C)C)C1	none (no result: beta cell repl, DAGLB inhibitor, MT1-MMP act inh, bovine MsrA act, SKN-1 inh)
NC(=O)c1ccc2nc(NC(=O)c3ccc(N)cc3)sc2c1	MsrA inh 6.3 (no result: DAGLB inhibitor) | MsrA inh confirm inactive
C=C1[C@@H](CCO)N(S(=O)C(C)(C)C)C[C@@H]1C (stereo partly drawn)	none (no result: beta cell repl, DAGLB inhibitor, MT1-MMP act inh, bovine MsrA act, SKN-1 inh)
CC1Cc2ccccc2N1C1=CC(=O)CCC1 (stereo not drawn)	MsrA inh 5.5 | MsrA inh confirm 5.4
CC(=O)COc1ccc2c(-c3ccccc3)cc(=O)oc2c1C	MsrA inh 19 | MsrA inh confirm 22
Cc1nn(-c2ccccc2)c(N2CCCC2)c1/C=N/NC(=O)c1cc(-c2cccnc2)nc2ccccc12	MsrA inh 4.7 | MsrA inh confirm inactive
O=C(OCc1ccccc1)N1CCC2CC1c1c(Cl)cccc12 (stereo not drawn)	MsrA inh 5.6 (no result: beta cell repl) | MsrA inh confirm inactive
COc1cc(/C=N\Nc2nc3ccccc3o2)cc(OC)c1OC	MsrA inh 5.2 | MsrA inh confirm inactive
CCOC(=O)CC1C(=O)NCCN1c1nc2ccc(C)cn2c(=O)c1/C=C1\SC(=S)N(C(C)CC)C1=O (stereo not drawn)	none (no result: DAGLB inhibitor, MT1-MMP act inh, MsrA inh, bovine MsrA act, SKN-1 inh)
CN1/C(=C\C(=O)COC(=O)c2ccc(O)cc2)C(C)(C)c2ccccc21	MsrA inh 5.2 | MsrA inh confirm inactive
COc1ccc(/C=N/N=C2\SC(CC(=O)O)C(=O)N2c2ccccc2)c(OC)c1 (stereo not drawn)	MsrA inh 4.7 | MsrA inh confirm 6.1
COc1ccc(NC(=O)/C=C/c2ccc(OC)c(OC)c2)cn1	MsrA inh 6.8 | MsrA inh confirm inactive
CCOC(=O)c1cc2ccc(OC(=O)c3ccco3)cc2oc1=O	none
COc1ccc(Br)cc1S(=O)(=O)NCc1ccccc1	none
CC(=O)c1cnc(N(C)C)s1	MsrA inh 6.5 | MsrA inh confirm inactive
COc1cc(OC)c(OC)cc1/C=C1/Cc2ccccc2C1=O	none
S=c1[nH]nc(C2CCCCC2)n1/N=C/c1ccccc1Cl	MsrA inh 15 | MsrA inh confirm 12
NS(=O)(=O)c1ccc2nc(NC(=O)c3ccncc3)sc2c1	MsrA inh 5.6 | MsrA inh confirm inactive
COc1ccc(CN2C[C@H](COCc3ccccc3)Oc3cccc(F)c3S2(=O)=O)cc1	none (no result: beta cell repl, DAGLB inhibitor, MT1-MMP act inh, bovine MsrA act, SKN-1 inh)
CCCC(=O)OC[C@H]1CN(C2CCCC2)S(=O)(=O)c2c(F)cccc2O1	none (no result: beta cell repl, DAGLB inhibitor, MT1-MMP act inh, bovine MsrA act, SKN-1 inh)
Oc1ccc(C2CNCCc3c2cc(O)c(O)c3Cl)cc1 (stereo not drawn)	none
CCc1nc2ccc(C(=O)Nc3cccc(OC)c3)cn2c1N(C)CCCc1ccccc1	none (no result: beta cell repl, DAGLB inhibitor)
O=C(O)c1ccc(NS(=O)(=O)c2ccc3c(c2)C(=O)c2ccccc2C3=O)cc1	MsrA inh 23.6 (no result: DAGLB inhibitor) | MsrA inh confirm 14.9
COc1cccc(-c2cc3c(-n4cccc4)ncnc3o2)c1	MsrA inh 5.5 | MsrA inh confirm inactive
COc1cc(/C=C/C(=O)Nc2ccc3[nH]c(=O)[nH]c3c2)cc(OC)c1OC	MsrA inh 5.6 | MsrA inh confirm inactive
COc1ccc(C(=O)NCCNC(=O)c2cnccn2)cc1OC	none
